Experiments:
[1] = target: Glutamate receptor ionotropic, AMPA (Rattus norvegicus, UniProt P19490+P19491+P19492+P19493); test: In vitro inhibitory concentration against AMPA receptor using [3H]AMPA; assay type: protein-complex assay
Summary of the method: (§1)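 Displacement binding to rat cortical membranes. Radioligands: NMDA site 2 nM [3H]CGP 39653; AMPA site 5 nM [3H]AMPA; KA site 5 nM [3H]KA without CaCl2. Bound radioactivity was counted by scintillation. IC50 came from nonlinear regression with a Hill-coefficient inhibition equation on percent of total specific binding. Mean ± SEM of at least three independent experiments.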

[2] = target: Glutamate receptor ionotropic, kainate; test: In vitro inhibitory concentration against KA receptor using [3H]KA; assay type: protein-complex assay, Rattus norvegicus; summary of the method: as §1
[3] = target: Glutamate NMDA receptor; test: In vitro binding affinity for NMDA receptor using [3H]-CGP- 39653; assay type: protein-complex assay, Rattus norvegicus
Summary of the method: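 Displacement binding to rat cortical membranes. Bound radioactivity was counted by scintillation. IC50 came from nonlinear regression with a Hill-coefficient inhibition equation on percent of total specific binding. Mean ± SEM of at least three independent experiments.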

[4] = target: T1, Metabotropic glutamate receptor 1 (Rattus norvegicus, UniProt P23385); test: Binding affinity for mGluR1 receptor expressed in CHO cells; assay type: cell-based
T1 sequence (P23385 whole entry): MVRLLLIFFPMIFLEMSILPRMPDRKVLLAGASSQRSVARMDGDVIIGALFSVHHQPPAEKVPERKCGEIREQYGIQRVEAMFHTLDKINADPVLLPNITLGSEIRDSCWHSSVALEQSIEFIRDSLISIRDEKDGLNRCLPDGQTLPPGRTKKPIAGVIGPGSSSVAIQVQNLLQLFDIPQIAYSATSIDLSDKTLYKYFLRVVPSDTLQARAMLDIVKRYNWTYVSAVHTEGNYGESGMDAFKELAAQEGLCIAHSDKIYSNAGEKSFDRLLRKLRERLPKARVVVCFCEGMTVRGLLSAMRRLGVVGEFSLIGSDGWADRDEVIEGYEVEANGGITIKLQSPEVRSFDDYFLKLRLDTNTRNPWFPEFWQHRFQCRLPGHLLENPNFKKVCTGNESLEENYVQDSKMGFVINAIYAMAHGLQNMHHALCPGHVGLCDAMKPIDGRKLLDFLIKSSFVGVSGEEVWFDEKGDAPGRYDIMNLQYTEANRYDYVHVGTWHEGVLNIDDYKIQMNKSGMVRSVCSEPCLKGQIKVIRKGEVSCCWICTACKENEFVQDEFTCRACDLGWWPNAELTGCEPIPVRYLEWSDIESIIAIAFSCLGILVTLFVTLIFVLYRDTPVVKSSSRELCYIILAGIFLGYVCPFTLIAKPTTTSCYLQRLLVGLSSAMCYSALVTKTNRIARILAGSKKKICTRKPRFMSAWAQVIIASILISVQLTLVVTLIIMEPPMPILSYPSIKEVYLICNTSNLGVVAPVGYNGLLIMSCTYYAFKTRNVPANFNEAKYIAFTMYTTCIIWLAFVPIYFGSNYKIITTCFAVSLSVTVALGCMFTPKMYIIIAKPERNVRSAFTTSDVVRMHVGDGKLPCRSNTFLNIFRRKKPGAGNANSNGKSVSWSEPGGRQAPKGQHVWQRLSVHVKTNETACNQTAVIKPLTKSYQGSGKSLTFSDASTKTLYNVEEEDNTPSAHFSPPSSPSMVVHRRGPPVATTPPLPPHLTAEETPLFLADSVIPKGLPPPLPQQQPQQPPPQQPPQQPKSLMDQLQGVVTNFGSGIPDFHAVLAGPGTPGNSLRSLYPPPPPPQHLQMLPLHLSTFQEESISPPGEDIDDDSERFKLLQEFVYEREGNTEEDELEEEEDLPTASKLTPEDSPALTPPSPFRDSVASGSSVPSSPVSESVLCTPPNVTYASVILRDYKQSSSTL

[5] = target: T2, Metabotropic glutamate receptor 4 (Rattus norvegicus, UniProt P31423); test: Binding affinity for mGluR4 receptor expressed in CHO cells; assay type: cell-based
T2 sequence (P31423 whole entry): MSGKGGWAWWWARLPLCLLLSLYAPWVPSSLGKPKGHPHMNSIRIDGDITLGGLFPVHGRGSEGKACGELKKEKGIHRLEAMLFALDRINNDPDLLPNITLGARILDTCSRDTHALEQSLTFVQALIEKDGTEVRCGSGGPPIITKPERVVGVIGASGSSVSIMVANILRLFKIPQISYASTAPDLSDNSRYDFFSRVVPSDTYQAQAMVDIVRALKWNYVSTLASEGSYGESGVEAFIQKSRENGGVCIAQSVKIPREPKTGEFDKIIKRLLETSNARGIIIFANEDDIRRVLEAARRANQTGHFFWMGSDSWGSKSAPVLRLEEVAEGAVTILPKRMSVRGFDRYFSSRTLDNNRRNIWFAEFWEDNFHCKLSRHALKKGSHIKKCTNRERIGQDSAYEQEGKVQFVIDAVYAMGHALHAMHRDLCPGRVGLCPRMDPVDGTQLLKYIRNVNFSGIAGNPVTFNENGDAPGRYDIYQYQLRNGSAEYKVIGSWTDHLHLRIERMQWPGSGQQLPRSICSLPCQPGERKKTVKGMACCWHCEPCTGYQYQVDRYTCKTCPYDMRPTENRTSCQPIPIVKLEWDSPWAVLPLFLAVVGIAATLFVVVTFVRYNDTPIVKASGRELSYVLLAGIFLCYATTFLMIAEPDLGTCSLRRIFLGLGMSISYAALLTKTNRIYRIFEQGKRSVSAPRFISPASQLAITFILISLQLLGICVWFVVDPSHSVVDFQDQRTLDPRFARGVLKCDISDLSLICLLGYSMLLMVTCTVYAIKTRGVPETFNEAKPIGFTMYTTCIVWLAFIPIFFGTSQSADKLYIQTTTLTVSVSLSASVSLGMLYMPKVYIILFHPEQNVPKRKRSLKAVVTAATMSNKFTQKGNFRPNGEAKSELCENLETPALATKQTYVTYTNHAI

[6] = target: T3, Metabotropic glutamate receptor 2 (Rattus norvegicus, UniProt P31421); test: Effective concentration against mGluR2 receptor expressed in CHO cells; assay type: cell-based
T3 sequence (P31421 whole entry): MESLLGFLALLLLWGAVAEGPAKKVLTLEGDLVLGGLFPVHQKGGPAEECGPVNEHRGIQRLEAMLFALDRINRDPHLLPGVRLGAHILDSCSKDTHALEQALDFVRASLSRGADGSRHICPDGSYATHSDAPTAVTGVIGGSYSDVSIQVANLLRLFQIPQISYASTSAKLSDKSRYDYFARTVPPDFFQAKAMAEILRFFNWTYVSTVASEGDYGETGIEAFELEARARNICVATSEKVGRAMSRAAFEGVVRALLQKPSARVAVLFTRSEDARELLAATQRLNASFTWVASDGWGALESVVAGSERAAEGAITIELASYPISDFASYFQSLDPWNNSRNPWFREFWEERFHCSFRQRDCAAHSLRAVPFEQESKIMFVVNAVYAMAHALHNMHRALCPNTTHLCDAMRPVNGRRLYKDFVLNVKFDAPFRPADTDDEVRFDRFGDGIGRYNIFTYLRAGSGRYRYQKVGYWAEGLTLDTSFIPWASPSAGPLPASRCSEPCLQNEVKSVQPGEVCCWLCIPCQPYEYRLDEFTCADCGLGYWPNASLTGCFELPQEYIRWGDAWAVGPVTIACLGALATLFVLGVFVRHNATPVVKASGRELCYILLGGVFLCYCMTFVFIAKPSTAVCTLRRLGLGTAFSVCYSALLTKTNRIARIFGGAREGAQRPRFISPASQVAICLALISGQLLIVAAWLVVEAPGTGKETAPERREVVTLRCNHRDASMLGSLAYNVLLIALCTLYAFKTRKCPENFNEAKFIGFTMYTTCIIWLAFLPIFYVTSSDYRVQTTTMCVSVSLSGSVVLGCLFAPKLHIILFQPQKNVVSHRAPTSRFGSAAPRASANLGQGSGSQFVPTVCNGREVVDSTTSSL
Summary of the method: (§2)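 CHO cell lines stably expressing rat mGluR1a, mGluR2 or mGluR4a. Functional second-messenger read-out: intracellular calcium for mGluR1, cyclic AMP levels for mGluR2 and mGluR4. Values are mean ± SEM of at least three independent experiments.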

[7] = target: T2, Metabotropic glutamate receptor 4; test: Effective concentration against mGluR4 receptor expressed in CHO cells; assay type: cell-based; summary of the method: as §2
[8] = target: Metabotropic glutamate receptor 4 (Rattus norvegicus) (UniProt P31423); test: Binding affinity for mGluR4 receptor expressed in CHO cells; weak
Chain of Metabotropic glutamate receptor 4 (Rattus norvegicus) (P31423 whole entry, looked up): as the sequence (P31423 whole entry) above

[9] = target: T3, Metabotropic glutamate receptor 2; test: Binding affinity for mGluR2 receptor expressed in CHO cells; assay type: cell-based
[10] = target: T1, Metabotropic glutamate receptor 1; test: Effective concentration against mGluR1 receptor expressed in CHO cells; assay type: cell-based; summary of the method: as §2
[11] = target: T3, Metabotropic glutamate receptor 2; test: Effective concentration against mGluR2 receptor expressed in CHO cells; weak; assay type: cell-based; summary of the method: as §2
[12] = Inhibition of 10 uM NMDA induced electrophysiological response in rat cortical wedge preparation

IC50 [1]	IC50 [2]	Ki [3]	Ki [4]	Ki [5]	EC50 [6]	EC50 [7]	Structure (SMILES)	also measured
> 100 µM	> 100 µM						N[C@@H](C[C@H]1CC(C(=O)O)=NO1)C(=O)O	
			> 1000 µM		> 1000 µM		N[C@]1(C(=O)O)C[C@@H]2ON=C(C(=O)O)[C@@H]2C1	Ki [9]: > 1000 µM; EC50 [10]: > 1000 µM
> 100 µM	> 100 µM	0.51 µM					N[C@H](C[C@@H]1CC(C(=O)O)=NO1)C(=O)O	
> 100 µM	> 100 µM	0.233 µM	> 1000 µM	> 1000 µM	> 1000 µM	> 1000 µM	N[C@@]1(C(=O)O)C[C@@H]2C(C(=O)O)=NO[C@@H]2C1	Ki [9]: > 1000 µM; EC50 [10]: > 1000 µM
> 100 µM	> 100 µM	0.37 µM	94 µM	> 1000 µM		> 1000 µM	NC1(C(=O)O)CC2ON=C(C(=O)O)C2C1 (racemic; form 1)	IC50 [12]: 14 µM
		> 100 µM	27 µM		16 µM		NC1(C(=O)O)CC2ON=C(C(=O)O)C2C1 (racemic; form 2)	Ki ([5]; cho): > 1000 µM; EC50 ([7]; cho): > 1000 µM

Continued, compound first:

Structure (SMILES)	IC50 [1]	IC50 [2]	Ki [3]	Ki [4]	Ki [5]	EC50 [6]	EC50 [7]	also measured
N[C@H](C[C@H]1CC(C(=O)O)=NO1)C(=O)O	> 100 µM	> 100 µM	0.1 µM					
N[C@]1(C(=O)O)C[C@@H]2C(C(=O)O)=NO[C@@H]2C1				33 µM	> 1000 µM	9.1 µM	> 1000 µM	Ki [8]: weak
N[C@@H](C[C@@H]1CC(C(=O)O)=NO1)C(=O)O	> 100 µM	> 100 µM	1.9 µM					
N[C@@]1(C(=O)O)C[C@@H]2ON=C(C(=O)O)[C@@H]2C1			47 µM					EC50 [11]: Not Active
NC(CC1CC(C(=O)O)=NO1)C(=O)O (racemic; form 1)	> 100 µM	> 100 µM	0.21 µM	> 1000 µM	> 1000 µM	> 1000 µM	> 1000 µM	Ki [9]: > 1000 µM; IC50 [12]: 14.2 µM; EC50 [10]: > 1000 µM
NC(CC1CC(C(=O)O)=NO1)C(=O)O (racemic; form 2)			0.96 µM					IC50 [12]: 30.5 µM

Source: ChEMBL document CHEMBL1141106, “Synthesis, binding affinity at glutamic acid receptors, neuroprotective effects, and molecular modeling investigation of novel dihydroisoxazole amino acids” (J Med Chem, 2005)
